Square brackets hold non-standard residues; d marks the D form. Peptide text beside a SMILES is read from it. * marks the point of attachment. dNMeF = CN[C@H](Cc1ccccc1)C(=O)O; Cbz = O=C(OCc1ccccc1)*; Bn = c1ccc(C*)cc1
Experiments:
[1] = test system: HCT-116; test: Cytotoxicity against multidrug-resistant human HCT116 cells by thymidine incorporation assay; assay type: functional, cell-based
How it was run: (§1)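 Cells (3000/well) were plated in IMDM (HCT-116), RPMI 1640 (HCT-15) or MEM (WS-1), each with L-glutamine, 10% FBS and 0.1% penicillin-streptomycin. Compounds in DMSO (1% in all wells) were added after about 6 h and left for 72 h, with 3H-thymidine pulsed for the last 16 h. Uptake was scintillation-counted against DMSO controls. IC50 came from four-concentration curves, three experiments in quadruplicate.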

[2] = test system: HCT-15; test: Cytotoxicity against multidrug-resistant human HCT15 cells by thymidine incorporation assay; assay type: functional, cell-based; how it was run: as §1
[3] = test system: HCT-116; test: Cytotoxicity against multidrug-resistant human HCT116 cells at 1 uM by thymidine incorporation assay; assay type: functional
How it was run: (§2)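 HCT-116 cells were grown in IMDM and HCT-15 in RPMI 1640, each with L-glutamine, 10% FBS and penicillin-streptomycin, at 3000 cells/well. Compound was applied at 1 µM in 1% DMSO for 72 h total, with 3H-thymidine added for the final 16 h. Percent growth inhibition versus DMSO controls was scintillation-counted, averaging three wells in each of three assays.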

[4] = test system: HCT-15; test: Cytotoxicity against multidrug-resistant human HCT15 cells at 1 uM by thymidine incorporation assay; assay type: functional; how it was run: as §2
[5] = Cytotoxicity against human WS1 cells by thymidine incorporation assay; assay type: cell-based; how it was run: as §1

| Structure (SMILES) | IC50 [1] [µM] | IC50 [2] [µM] | inhibition at 1 µM [3] [%] | inhibition at 1 µM [4] [%] | IC50 [5] [µM] |
| --- | --- | --- | --- | --- | --- |
| CC(C)C[C@@H]1NC(=O)[C@H](Cc2ccccc2)NC(=O)[C@H](CC(C)C)NC(=O)[C@H](C(C)C)NC(=O)[C@H](CC(C)C)NC1=O (HELM PEPTIDE1{F.L.L.V.L}$PEPTIDE1,PEPTIDE1,1:R1-5:R2$$$V2.0) | 25 | 46 | 28 | 10 | 200 |
| CC(C)C[C@@H]1NC(=O)[C@H](Cc2ccccc2)NC(=O)[C@@H](CC(C)C)N(C)C(=O)[C@H](C(C)C)NC(=O)[C@H](CC(C)C)NC1=O (HELM PEPTIDE1{F.L.L.V.[CC(C)C[C@H](C(=O)[*:2])N(C)[*:1]]}$PEPTIDE1,PEPTIDE1,1:R1-5:R2$$$V2.0) | > 50 | > 50 | 25 | 33 |  |
| CC(C)C[C@@H]1NC(=O)[C@H](Cc2ccccc2)NC(=O)[C@@H](CC(C)C)NC(=O)[C@H](C(C)C)NC(=O)[C@H](CC(C)C)NC1=O (HELM PEPTIDE1{F.L.L.V.[dL]}$PEPTIDE1,PEPTIDE1,1:R1-5:R2$$$V2.0) | > 50 | > 50 | 18 | 10 |  |
| CC(C)C[C@@H]1NC(=O)[C@H](Cc2ccccc2)NC(=O)[C@H](CC(C)C)N(C)C(=O)[C@H](C(C)C)NC(=O)[C@H](CC(C)C)NC1=O (HELM PEPTIDE1{F.L.L.V.[meL]}$PEPTIDE1,PEPTIDE1,1:R1-5:R2$$$V2.0) | > 50 | > 50 | 20 | 3 |  |
| CC(C)C[C@@H]1NC(=O)[C@H](Cc2ccccc2)NC(=O)[C@H](CC(C)C)NC(=O)[C@@H](C(C)C)NC(=O)[C@H](CC(C)C)NC1=O (HELM PEPTIDE1{F.L.L.[dV].L}$PEPTIDE1,PEPTIDE1,1:R1-5:R2$$$V2.0) | 1.3 | 0.8 | 48 | 48 | 20 |
| CC(C)C[C@@H]1NC(=O)[C@H](C(C)C)NC(=O)[C@H](CC(C)C)NC(=O)[C@H](CC(C)C)N(C)C(=O)[C@H](Cc2ccccc2)NC1=O (HELM PEPTIDE1{F.[meL].L.V.L}$PEPTIDE1,PEPTIDE1,1:R1-5:R2$$$V2.0) | 0.8 | 4.5 | 59 | 35 | 200 |
| CC(C)C[C@@H]1NC(=O)[C@H](CC(C)C)NC(=O)[C@@H](Cc2ccccc2)NC(=O)[C@H](CC(C)C)NC(=O)[C@H](C(C)C)NC1=O (HELM PEPTIDE1{L.L.V.L.[dF]}$PEPTIDE1,PEPTIDE1,1:R1-5:R2$$$V2.0) | > 50 | > 50 | 30 | 26 |  |
| CC(C)C[C@@H]1NC(=O)[C@H](CC(C)C)NC(=O)[C@@H](Cc2c[nH]c3ccccc23)NC(=O)[C@H](CC(C)C)NC(=O)[C@H](C(C)C)NC1=O (HELM PEPTIDE1{L.L.V.L.[dW]}$PEPTIDE1,PEPTIDE1,1:R1-5:R2$$$V2.0) |  |  | 2 | 9 |  |
| CC(C)C[C@@H]1NC(=O)[C@H](CC(C)C)NC(=O)[C@@H](Cc2ccc(O)cc2)NC(=O)[C@H](CC(C)C)NC(=O)[C@H](C(C)C)NC1=O (HELM PEPTIDE1{L.L.V.L.[dY]}$PEPTIDE1,PEPTIDE1,1:R1-5:R2$$$V2.0) | 1.5 | 1 | 45 | 47 | 200 |
| CC(C)C[C@@H]1NC(=O)[C@H](CC(C)C)NC(=O)[C@@H](Cc2ccccc2)NC(=O)[C@@H](CC(C)C)NC(=O)[C@@H](C(C)C)NC1=O (HELM PEPTIDE1{L.L.[dV].[dL].[dF]}$PEPTIDE1,PEPTIDE1,1:R1-5:R2$$$V2.0) |  |  | 44 | 35 |  |
| CC(C)C[C@@H]1NC(=O)[C@@H](Cc2ccccc2)NC(=O)[C@H](C(C)C)NC(=O)[C@@H](CC(C)C)NC(=O)[C@@H](CC(C)C)NC1=O (HELM PEPTIDE1{L.[dL].[dL].V.[dF]}$PEPTIDE1,PEPTIDE1,1:R1-5:R2$$$V2.0) |  |  | 32 | 0 |  |
| CC[C@@H]1NC(=O)[C@H](CC(C)C)NC(=O)[C@H](CC(C)C)NC(=O)[C@H](Cc2ccccc2)NC(=O)[C@H](CC(C)C)NC1=O (HELM PEPTIDE1{[Abu].L.F.L.L}$PEPTIDE1,PEPTIDE1,1:R1-5:R2$$$V2.0) |  |  | 1 | 8 |  |
| CC[C@@H]1NC(=O)[C@H](CC(C)C)NC(=O)[C@H](CC(C)C)NC(=O)[C@H](Cc2ccccc2)NC(=O)[C@@H](CC(C)C)NC1=O (HELM PEPTIDE1{[Abu].[dL].F.L.L}$PEPTIDE1,PEPTIDE1,1:R1-5:R2$$$V2.0) |  |  | 13 | 8 |  |
| CC(C)C[C@@H]1NC(=O)[C@H](C(C)C)NC(=O)[C@H](CC(C)C)NC(=O)[C@@H](CC(C)C)N(C)C(=O)[C@H](Cc2ccccc2)NC1=O (HELM PEPTIDE1{[CC(C)C[C@H](C(=O)[*:2])N(C)[*:1]].L.V.L.F}$PEPTIDE1,PEPTIDE1,1:R1-5:R2$$$V2.0) | 2 | 1.2 | 42 | 48 | 200 |
| CC(C)[C@@H]1NC(=O)[C@H](CC2CCCCC2)NC(=O)[C@H](CO)NC(=O)[C@H](Cc2ccccc2)NC(=O)[C@@H](Cc2ccccc2)N(C)C1=O (HELM PEPTIDE1{[Cha].V.[CN([C@H](Cc1ccccc1)C(=O)[*:2])[*:1]].F.S}$PEPTIDE1,PEPTIDE1,1:R1-5:R2$$$V2.0) |  |  | 34 | 20 |  |
| CC(C)C[C@@H]1C(=O)N[C@H](CC(C)C)C(=O)N(C)[C@H](C(C)C)C(=O)N[C@H](CC(C)C)C(=O)N[C@H](Cc2ccccc2)C(=O)N1C (HELM PEPTIDE1{[dF].[CC(C)C[C@H](C(=O)[*:2])N(C)[*:1]].[dL].[CC(C)[C@H](C(=O)[*:2])N(C)[*:1]].[dL]}$PEPTIDE1,PEPTIDE1,1:R1-5:R2$$$V2.0) |  |  | 43 | 48 |  |
| CC(C)C[C@@H]1C(=O)N[C@H](CC(C)C)C(=O)N[C@H](C(C)C)C(=O)N[C@H](CC(C)C)C(=O)N[C@H](Cc2ccccc2)C(=O)N1C (HELM PEPTIDE1{[dF].[CC(C)C[C@H](C(=O)[*:2])N(C)[*:1]].[dL].[dV].[dL]}$PEPTIDE1,PEPTIDE1,1:R1-5:R2$$$V2.0) |  |  | 42 | 28 |  |
| CC(C)C[C@H]1NC(=O)[C@@H](Cc2ccccc2)NC(=O)[C@@H](CC(C)C)NC(=O)[C@@H](C(C)C)N(C)C(=O)[C@@H](CC(C)C)NC1=O (HELM PEPTIDE1{[dF].[dL].[dL].[CC(C)[C@H](C(=O)[*:2])N(C)[*:1]].[dL]}$PEPTIDE1,PEPTIDE1,1:R1-5:R2$$$V2.0) |  |  | 18 | 31 |  |
| CC(C)C[C@@H]1C(=O)N[C@H](Cc2ccccc2)C(=O)N[C@H](CC(C)C)C(=O)N[C@H](CC(C)C)C(=O)N[C@H](C(C)C)C(=O)N1C (HELM PEPTIDE1{[dF].[dL].[dL].[dV].[CC(C)C[C@H](C(=O)[*:2])N(C)[*:1]]}$PEPTIDE1,PEPTIDE1,1:R1-5:R2$$$V2.0) |  |  | 1 | 4 |  |
| CC(C)C[C@H]1NC(=O)[C@@H](Cc2ccccc2)NC(=O)[C@@H](CC(C)C)NC(=O)[C@@H](C(C)C)NC(=O)[C@@H](CC(C)C)NC1=O (HELM PEPTIDE1{[dF].[dL].[dL].[dV].[dL]}$PEPTIDE1,PEPTIDE1,1:R1-5:R2$$$V2.0) |  |  | 27 | 15 |  |
| CC(C)C[C@@H]1NC(=O)[C@H](CC(C)C)NC(=O)[C@H](Cc2ccccc2)N(C)C(=O)[C@H](CC(C)C)NC(=O)[C@H](C(C)C)NC1=O (HELM PEPTIDE1{[meF].L.L.V.L}$PEPTIDE1,PEPTIDE1,1:R1-5:R2$$$V2.0) | > 50 | > 50 | 2 | 18 |  |
| CC(C)C[C@@H]1NC(=O)[C@H](Cc2ccccc2)NC(=O)[C@H](CC(C)C)NC(=O)[C@H](C(C)C)NC(=O)[C@H](CCCCNC(=O)OCc2ccccc2)NC1=O (cyclo(FLK(Cbz)VL)) |  |  | 46 | 41 |  |
| CC(C)C[C@@H]1NC(=O)[C@H](Cc2ccccc2)NC(=O)[C@@H](Cc2ccccc2)N(C)C(=O)[C@H](C(C)C)NC(=O)[C@H](CCCCNC(=O)OCc2ccccc2)NC1=O (cyclo(FLK(Cbz)V[dNMeF])) |  |  | 38 | 14 |  |
| CC(C)C[C@@H]1NC(=O)[C@H](Cc2ccccc2)NC(=O)[C@H](CC(C)C)NC(=O)[C@@H](C(C)C)NC(=O)[C@H](CCCCNC(=O)OCc2ccccc2)NC1=O (cyclo(FLK(Cbz)[dV]L)) |  |  | 16 | 3 |  |
| CC(C)[C@@H]1NC(=O)[C@H](Cc2ccccc2)NC(=O)[C@@H](COCc2ccccc2)NC(=O)[C@H](C(C)C)NC(=O)[C@H](C(C)C)NC1=O (cyclo(FVVV[dS](Bn))) |  |  | 25 | 30 |  |
| CC(C)[C@@H]1NC(=O)[C@H](Cc2ccccc2)NC(=O)[C@H](C(C)C)NC(=O)[C@@H](COCc2ccccc2)NC(=O)[C@H](C(C)C)NC1=O (cyclo(FVV[dS](Bn)V)) |  |  | 17 | 14 |  |
| CC(C)C[C@@H]1NC(=O)[C@@H](Cc2ccccc2)NC(=O)[C@@H](CC(C)C)NC(=O)[C@@H](C(C)C)NC(=O)[C@H](CCCCNC(=O)OCc2ccccc2)NC1=O (cyclo(K(Cbz)[dV][dL][dF]L)) |  |  | 22 | 13 |  |
| Nc1ccn([C@@H]2O[C@H](CO)[C@@H](O)C2(F)F)c(=O)n1 [GEMCITABINE] | 14.3 | 11.8 |  |  | 200 |

Reference: ChEMBL document CHEMBL1140733, “Comprehensive study of sansalvamide A derivatives and their structure-activity relationships against drug-resistant colon cancer cell lines” (J Med Chem, 2008)
